According to ChEMBL document CHEMBL1144450 (J Med Chem, 2005):

Columns and labels:
[1] = target: T1, Prostaglandin G/H synthase 1 (Ovis aries, UniProt P05979); assay: In vitro inhibitory concentration against COX-1 enzyme
T1 sequence (P05979 whole entry): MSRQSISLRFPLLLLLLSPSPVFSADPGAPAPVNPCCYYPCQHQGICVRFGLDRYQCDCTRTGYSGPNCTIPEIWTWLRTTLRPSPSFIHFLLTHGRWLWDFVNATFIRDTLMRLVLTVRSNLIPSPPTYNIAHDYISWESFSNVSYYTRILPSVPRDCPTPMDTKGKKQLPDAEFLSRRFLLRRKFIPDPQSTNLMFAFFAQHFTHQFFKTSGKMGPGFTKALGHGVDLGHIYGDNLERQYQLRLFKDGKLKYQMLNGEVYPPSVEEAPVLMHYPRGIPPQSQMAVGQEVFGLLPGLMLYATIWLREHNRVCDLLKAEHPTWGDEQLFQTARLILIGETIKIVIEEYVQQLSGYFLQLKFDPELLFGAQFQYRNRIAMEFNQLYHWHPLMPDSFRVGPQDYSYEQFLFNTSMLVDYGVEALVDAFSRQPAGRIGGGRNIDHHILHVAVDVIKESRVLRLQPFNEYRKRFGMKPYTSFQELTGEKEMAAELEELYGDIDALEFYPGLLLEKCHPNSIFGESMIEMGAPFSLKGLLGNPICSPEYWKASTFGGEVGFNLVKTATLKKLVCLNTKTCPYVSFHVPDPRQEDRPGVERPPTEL

[2] = test system: Rattus norvegicus; assay: In vivo antiinflammatory activity after 3 hr of oral administration was determined using rat carrageenan induced paw edema model; format: functional; conditions: read-out: ID50 (the source's name)
In short: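 Carrageenan-induced foot paw edema in rats, with the test compound and reference drugs given orally. Activity is expressed as ID50 in mg/kg.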

[3] = Percentage of nitric oxide released upon incubation in the presence of pig liver esterase in phosphate buffer solution at pH 7.4, 37 degree C for 1.5 h; format: functional
In short: (§1)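 Pig liver esterase was added at 2 equiv (1 mol compound : 2 mol esterase) in PBS at pH 7.4, 37 °C, 1.5 h. Nitrite from NO was measured by the Griess reaction. Release is given as percent of a theoretical 2 mol NO per mol compound, SEM, n = 3.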

[4] = Percentage of nitric oxide released upon incubation in the presence of guinea pig serum in PBS pH 7.4, 37 degree C for 1.5 h; format: functional; parameters: concentration or dose not given beside the values
In short: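 Test compound (2.0 × 10-4 mmol) was incubated with 260 µL guinea pig serum in PBS at pH 7.4, 37 °C, for 1.5 h. Nitrite was determined by the Griess reaction. Release is given as percent of a theoretical maximum of 2 mol NO per mol compound, SEM, n = 3.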

[5] = Percentage of nitric oxide released by the compound when incubated in phosphate buffer solution at pH 7.4, 37 degree C for 1.5 h; format: functional
In short: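 The compound was incubated in PBS at pH 7.4 and 37 °C for 1.5 h. Nitric oxide was quantified as nitrite by the Griess reaction. Release is expressed as percent of a theoretical maximum of 2 mol NO per mol compound, SEM, n = 3.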

[6] = Percentage of nitric oxide released by the compound when incubated in the presence of pig liver esterase in phosphate buffer solution at pH 7.4, 37 degree C for 1.5 h; format: functional; in short: as §1

Structure (SMILES)	IC50 [1] [µM]	ED50 [2] [mg/kg]	Activity [3] [%]	Activity [4] [%]	Activity [5] [%]	Activity [6] [%]
[O-]/[N+](=N\O)N1CCCC1					94	
CC(C)Cc1ccc(C(C)C(=O)O)cc1 (centres undefined) [IBUPROFEN]		67.4				
COc1ccc2c(c1)c(CC(=O)OCO/N=[N+](\[O-])N1CCCC1)c(C)n2C(=O)c1ccc(Cl)cc1	> 100	10.7	16.3	89.1	15.1	
CN(C)/[N+]([O-])=N/O					95.2	
COc1ccc2c(c1)c(CC(=O)O)c(C)n2C(=O)c1ccc(Cl)cc1 [INDOMETHACIN]		4.2				

Further lines, with some results ahead:

IC50 [1] [µM]	Structure (SMILES)	ED50 [2] [mg/kg]	Activity [3] [%]	Activity [4] [%]	Activity [5] [%]	Activity [6] [%]
> 100	CC(C)Cc1ccc(C(C)C(=O)OCO/N=[N+](\[O-])N2CCCC2)cc1 (centres undefined)	66.8	16.3	89.2	14.9	
> 100	CC(C)Cc1ccc(C(C)C(=O)OCO/N=[N+](\[O-])N(C)C)cc1 (centres undefined)	62.3	17.3	93.6	16.1	
> 100	COc1ccc2c(c1)c(CC(=O)OCO/N=[N+](\[O-])N(C)C)c(C)n2C(=O)c1ccc(Cl)cc1	5.9	16.9	86.3	14.3	
> 100	CC(=O)Oc1ccccc1C(=O)OCO/N=[N+](\[O-])N1CCCC1	182		88.9	14.8	18.5
> 100	CC(=O)Oc1ccccc1C(=O)OCO/N=[N+](\[O-])N(C)C	151	19.1	81.6	15.4	
